From ChEMBL document CHEMBL1152651, “In vivo and in vitro anti-leishmanial activities of 4-nitro-N-pyrimidin- and N-pyrazin-2-ylbenzenesulfonamides, and N2-(4-nitrophenyl)-N1-propylglycinamide” (Bioorg Med Chem, 2009)
pIC50: −log10 of the molar value. Activity calls are given as the source filed them. The calls are words filed in the database; no cut-off is given here.

Experiments:
[1] = test system: Leishmania infantum; experiment: Antileishmanial activity against Leishmania infantum MCAN/ES/92/BCN 83 promastigotes at 100 ug/ml after 48 hrs by resazurin method; assay type: functional; details: for inhibition of growth at 100 µg/mL: MCAN/ES/92/BCN 83, 48 h, read-out: GI
Summary of the method: (§1)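 L. infantum MCAN/ES/92/BCN 83 promastigotes (Schneider's medium, 20% heat-inactivated FBS, 26 °C), 2.5 × 10^5 per well. Compounds in DMSO were first screened at 1, 10, 100 µg/mL, then 252 to 1.9 µM for active ones. After 48 h at 26 °C, resazurin was added and fluorescence read (ex 535/em 590 nm) for % growth inhibition. Triplicates; IC50 by least-squares linear regression.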

[2] = test system: Leishmania infantum; experiment: Antileishmanial activity against Leishmania infantum MCAN/ES/92/BCN 83 promastigotes after 48 hrs by resazurin method; assay type: functional, organism-based; details: for pIC50: Leishmania infantum, MCAN/ES/92/BCN 83, 48 h, read-out: IC50; summary of the method: as §1
[3] = test system: J774; experiment: Cytotoxicity against mouse J774 cells after 24 hrs by resazurin reduction test; assay type: cell-based; details: for IC50: j774; for pIC50: Mus musculus, J774, 24 h, read-out: IC50
Summary of the method: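 J774 murine macrophages (RPMI 1640, 10% FBS, 37 °C, 5% CO2), 5 × 10^4 cells/well, adhered 24 h. Then exposed to compounds for 24 h. Resazurin added for 3 h; fluorescence read at ex 535/em 590 nm, background subtracted. Each concentration assayed three times.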

[4] = test system: Calf thymus DNA; experiment: Binding affinity to calf thymus DNA assessed as increase in DNA viscosity at 1 to 30 uM by viscometer; assay type: nucleic-acid assay; details: Bos taurus
Summary of the method: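 Ubbelohde viscometer at 25.0 or 37.0 °C. Compounds in DMF/cacodylate buffer (pH 6) 2:10 added to 50 µM CT-DNA in cacodylate buffer; final 1–30 µM. Flow times in triplicate, η = t − t0. Plotted as (η/η0)^1/3 versus the compound/DNA ratio.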

[5] = test system: Calf thymus DNA; experiment: Binding affinity to calf thymus DNA assessed as melting temperature (Rvb Tm = 53.8 degC); assay type: nucleic-acid assay; details: Bos taurus
[6] = test system: Nucleic Acid; experiment: Induction of supercoiled Escherichia coli pUC18 DNA cleavage at 6 to 60 uM after 60 mins by agarose gel electrophoresis; assay type: nucleic-acid assay
Summary of the method: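 Supercoiled pUC18 plasmid in 0.1 M cacodylate buffer pH 6.0 with compound at 6–60 µM final, 1 h at 37 °C. Analysed by 0.8% agarose gel in 0.5× TBE with ethidium bromide, 80 V, about 2 h.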

[7] = test system: Nucleic Acid; experiment: Induction of Cu2+-dependent DNA cleavage in Escherichia coli pUC18 DNA assessed as degradation of super coiled form at 15 to 30 uM after 60 mins by agarose gel electrophoresis in presence of cupric chloride; assay type: nucleic-acid assay
Summary of the method: (§2)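 pUC18 plasmid in 0.1 M cacodylate pH 6.0 with CuCl2 + compound (1:1) at 15–45 µM final, plus ascorbate (50-fold excess over Cu(II)). 1 h at 37 °C. Supercoiled, circular and linear forms resolved on 0.8% agarose/0.5× TBE gel with ethidium bromide, 80 V, about 2 h.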

[8] = test system: Nucleic Acid; experiment: Induction of Cu2+-dependent DNA cleavage in Escherichia coli pUC18 DNA assessed as degradation of super coiled form at 45 uM after 60 mins by agarose gel electrophoresis in presence of cupric chloride; assay type: nucleic-acid assay; summary of the method: as §2
[9] = test system: Mus musculus; experiment: Toxicity in BALB/c mouse assessed as reduction hair loss at 5 mg/kg, ip once daily; details: in vivo
[10] = test system: Mus musculus; experiment: Toxicity in BALB/c mouse assessed as reduction in body weight at 5 mg/kg, ip once daily; details: in vivo
[11] = test system: Leishmania infantum; experiment: Antileishmanial activity against Leishmania infantum MCAN/ES/92/BCN 83 promastigotes-infected in BALB/c mouse assessed as reduction of parasite burden in liver at 5 mg/kg, ip once daily for 10 days by limit dilution assay relative to control; parameters: scale not given: the % may be the effect or the level left; details: route intraperitoneal
[12] = test system: Leishmania infantum; experiment: Antileishmanial activity against Leishmania infantum MCAN/ES/92/BCN 83 promastigotes-infected in BALB/c mouse assessed as reduction of parasite burden in spleen at 5 mg/kg, ip once daily for 10 days by limit dilution assay relative to control; parameters: scale not given: the % may be the effect or the level left; details: route intraperitoneal

Structure (SMILES)	inhibition of growth at 100 µg/mL [1]	pIC50 [2]	also measured
O=S(=O)(Nc1ncccn1)c1ccc(F)cc1			growth inhibition (GI) [1]: inactive; IC50 [2]: Not Active; IC50 [3]: Not Active
COc1ccc(S(=O)(=O)Nc2ncccn2)cc1	29.6%	< 3.59	
O=[N+]([O-])c1ccc(S(=O)(=O)Nc2ccncc2)cc1	46.3%	< 3.59	
O=[N+]([O-])c1ccccc1S(=O)(=O)Nc1ncccn1	40.6%	< 3.59	
O=[N+]([O-])c1ccc(S(=O)(=O)Nc2ncccn2)cc1	92.7%	4.00	pIC50 [3]: < 3.59; Activity [4]: inactive; Tm [5]: 54.2 °C; Activity [6]: inactive; Activity [7]: inactive; Activity [8]: Active; Activity [9]: Non-toxic; Activity [10]: Non-toxic; Activity [11]: 97.58%; Activity [12]: 99.82%
Nc1ccc(S(=O)(=O)Nc2ncccn2)cc1 [SULFADIAZINE]			growth inhibition (GI) [1]: inactive; IC50 [2]: Not Active; IC50 [3]: Not Active
O=[N+]([O-])c1ccc(S(=O)(=O)Nc2ccc3[nH]ncc3c2)cc1	88.2%	4.84	pIC50 [3]: < 3.59
CCCNC(=O)CNc1ccc([N+](=O)[O-])cc1	85%	3.81	pIC50 [3]: < 3.59; Activity [4]: inactive; Tm [5]: 54 °C; Activity [6]: inactive; Activity [7]: inactive; Activity [8]: Active; Activity [9]: Non-toxic; Activity [10]: Non-toxic; Activity [11]: 97.95%; Activity [12]: 99.89%
CS(=O)(=O)Nc1ncccn1			growth inhibition (GI) [1]: inactive; IC50 [2]: Not Active; IC50 [3]: Not Active
O=[N+]([O-])c1ccc(S(=O)(=O)Nc2ccccn2)cc1	39.3%	< 3.59	
O=[N+]([O-])c1ccc(S(=O)(=O)Nc2cnccn2)cc1	90.8%	4.18	pIC50 [3]: < 3.59; Activity [9]: Non-toxic; Activity [10]: Non-toxic; Activity [11]: 99.28%; Activity [12]: 99.44%
O=[N+]([O-])c1cccc(S(=O)(=O)Nc2ncccn2)c1			growth inhibition (GI) [1]: inactive; IC50 [2]: Not Active; IC50 [3]: Not Active
O=S(=O)(Nc1cnccn1)c1ccc(Cl)cc1	25.3%	< 3.59	
Cc1cc(NS(=O)(=O)c2ccc([N+](=O)[O-])cc2)no1	85.6%	3.90	pIC50 [3]: < 3.59
Cc1cnc(NS(=O)(=O)c2ccc(Cl)cc2)s1	74.5%	< 3.59	
O=S(=O)(Nc1ncccn1)c1ccccc1	20.3%	< 3.59	
O=[N+]([O-])c1ccc(S(=O)(=O)Nc2cccnc2)cc1	35.7%	< 3.59	

Structure (SMILES)	inhibition of growth at 100 µg/mL [1]	pIC50 [2]	also measured
O=S(=O)(Nc1ccc2c(c1)CCC2)c1ccccc1	45.3%	< 3.59	
Cc1cc(NS(=O)(=O)c2ccccc2)no1	17.9%	< 3.59	
Cc1cc(NS(=O)(=O)c2ccc([N+](=O)[O-])cc2)n[nH]1	71.5%	3.79	pIC50 [3]: < 3.59
O=[N+]([O-])c1ccc(S(=O)(=O)Nc2ccc3c(c2)CCC3)cc1	91.9%	> 6.00	pIC50 [3]: 4.21
O=[N+]([O-])c1ccc(S(=O)(=O)Nc2nccs2)cc1 [PARA-NITROSULFATHIAZOLE]	58.6%	< 3.59	
Cc1cc(C)nc(NS(=O)(=O)c2ccc(Cl)cc2)n1	71.5%	3.65	pIC50 [3]: < 3.59
O=S(=O)(Nc1nccs1)c1ccc(Cl)cc1	65%	< 3.59	
Cc1cc(C)nc(NS(=O)(=O)c2ccc([N+](=O)[O-])cc2)n1	33.3%	< 3.59	
O=S(=O)(Nc1ncccn1)c1ccc(Cl)cc1			growth inhibition (GI) [1]: inactive; IC50 [2]: Not Active; IC50 [3]: Not Active
Cc1cc(NS(=O)(=O)c2ccc(Cl)cc2)no1	15.7%	< 3.59	
O=S(=O)(Nc1ncccn1)c1ccc(Br)cc1			growth inhibition (GI) [1]: inactive; IC50 [2]: Not Active; IC50 [3]: Not Active
O=S(=O)(Nc1cnccn1)c1ccccc1	37%	< 3.59	
Cc1csc(NS(=O)(=O)c2ccc([N+](=O)[O-])cc2)n1	55.6%	< 3.59	
O=S(=O)(Nc1ccc2c(c1)CCC2)c1ccc(Cl)cc1	49.9%	< 3.59	
Cc1cnc(NS(=O)(=O)c2ccccc2)s1	69%	< 3.59	
Cc1cnc(NS(=O)(=O)c2ccc([N+](=O)[O-])cc2)s1	36.7%	< 3.59	
